The text below walks through data of PMC6641930 (ACS Omega, 2017).

For series [1], the target named is T1, insulin fibrils (Bos taurus, UniProt P01317). Conditions: read-out: Kd of ThT binding to insulin fibrils; one binding site; cited from earlier work.
Series [2] addresses T2, lysozyme fibrils (Gallus gallus, UniProt P00698). The settings on record: two binding sites, cited from earlier work.
The conditions of series [3]: cited from earlier work.
In series [4] the target is T3, TTR fibrils (Homo sapiens, UniProt P02766). Conditions: two separate binding events, cited from earlier work.
The target in series [5] is T3, TTR fibrils. As to the kind of experiment: Titration of TTR fibrils on a fixed probe concentration. The format is binding. The essentials:
(§1)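 Fibrils (0–20 μM, monomer basis) are titrated onto fixed probe: 1 μM, or 0.5 μM for Aβ1-42 fibrils. Buffers are pH 3.0 for TTR, insulin and lysozyme, and PBS pH 7.5 for Aβ1-42 (10 μM, 37 °C, 24 h quiescent). Samples equilibrate 30 min at room temperature. Excitation 330 nm, emission 350–700 nm. Kd comes from a one-site nonlinear fit with fixed Bmax correcting for unbound probe. SD is from two independent binding series.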

In series [6] the target is T1, insulin fibrils. As to the kind of experiment: Titration of insulin fibrils on a fixed probe concentration. The format is binding, Bovine. The essentials:
as §1

In series [7] the target is T2, lysozyme fibrils. As to the kind of experiment: Titration of lysozyme fibrils on a fixed probe concentration. The format is binding, chicken. The essentials: as §1
Series [8] addresses T4, Aβ1-42 fibrils (Homo sapiens, UniProt P05067). Description: Titration of Aβ1-42 fibrils on a fixed probe concentration. It is filed as binding. The essentials:
as §1

Series [9] addresses T3, TTR fibrils. As to the kind of experiment: Fluorescence emission of probe bound to TTR fibrils. It is filed as binding. The settings on record: 5 μM fibrils + 1 μM probe; pH 3.0; excitation 330 nm. The procedure, abridged: (§2)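 Fibrils made from pH 3.0 (TTR: purified WT TTR in 50 mM NaAc/100 mM NaCl; bovine insulin or hen lysozyme: 200 μM in 25 mM HCl pH 1.6 at 65 °C, then dialysed into NaAc/NaCl pH 3.0). 1.0 μM probe from DMSO stock mixed with 5 μM fibrils (monomer basis) in HOAc/NaAc pH 3.0. Excitation 330 nm, emission 350–600 nm. Fold increase taken relative to free probe in buffer.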

In series [10] the target is T1, insulin fibrils. Description: Fluorescence emission of probe bound to insulin fibrils. It is filed as binding, Bovine. The settings on record: pH 3.0; for Int: fold increase in fluorescence intensity upon binding to insulin fibrils: 5 μM fibrils (monomer basis) + 1 μM probe, versus free probe; for λem2: emission maxima of probe bound to insulin fibrils: 5 μM fibrils + 1 μM probe, excitation 330 nm. The procedure, abridged: as §2

The target in series [11] is T2, lysozyme fibrils. As to the kind of experiment: Fluorescence emission of probe bound to lysozyme fibrils. The format is binding, chicken. Conditions: pH 3.0; for Int: fold increase in fluorescence intensity upon binding to lysozyme fibrils: 5 μM fibrils (monomer basis) + 1 μM probe, versus free probe; for λem2: emission maxima of probe bound to lysozyme fibrils: 5 μM fibrils + 1 μM probe, excitation 330 nm. The procedure, abridged: as §2

For series [12], the target named is T4, Aβ1-42 fibrils. As to the kind of experiment: Fluorescence emission of probe bound to Aβ1-42 fibrils. The settings on record: PBS buffer pH 7.5; for Int: fold increase in fluorescence intensity upon binding to Aβ1-42 fibrils: 5 μM fibrils (monomer basis) + 1 μM probe, versus free probe; for λem2: emission maxima of probe bound to Aβ1-42 fibrils: 5 μM fibrils + 1 μM probe, excitation 330 nm. The format is binding. The essentials:
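Recombinant Aβ1-42 (extra N-terminal Met), solubilised in 6 M GuHCl and gel-filtered into PBS pH 7.5. […] Probe (1.0 μM, from DMSO stock) mixed with 5 μM fibrils or freshly dissolved monomer (monomer basis) in PBS pH 7.5. Emission spectra at 330 nm excitation, identical settings.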

In series [13] the target is native Aβ1-42 (Homo sapiens, UniProt P05067). As to the kind of experiment: Fluorescence emission of probe with freshly dissolved native Aβ1-42. The format is binding. Conditions: 5 μM native Aβ1-42 + 1 μM probe; PBS buffer. The essentials: (§3)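 Probe (1.0 μM final, from DMSO stock) is read free in buffer or with 5 μM native protein (monomer basis). Buffers are HOAc/NaAc pH 3.0 or PBS pH 7.5. Aβ1-42 is recombinant with an extra N-terminal Met, freshly gel-filtered monomer in PBS pH 7.5. Spectra are recorded at 330 nm excitation, 350–600 nm emission, with identical instrument settings.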
Chain of native Aβ1-42 (P05067 672-713): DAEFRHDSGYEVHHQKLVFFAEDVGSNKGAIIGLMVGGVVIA

Series [14] can be described thus: UV-vis absorption and fluorescence spectra in methanol. It is filed as physicochemical. The settings on record: for λmax (em): excitation 330 nm, [probe] = 20 μM; for ε: four concentrations. The essentials: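 Absorption is read in methanol in a 1 cm quartz cuvette at room temperature, at 20 μM and at four concentrations (50–5 μM, or 10–2 μM for one probe) for ε. Fluorescence of 20 μM probe in methanol uses 330 nm excitation, 350–600 nm emission and 1 nm resolution.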

The nature of series [15]: Fluorescence lifetime. It is filed as physicochemical. Conditions: A: degassed methanol, [probe] = 5 μM; for τ1: excitation 337 nm. The procedure, abridged: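 TCSPC decays of 5 μM probe in argon-degassed methanol, excited at 337 nm and monitored at each emission maximum at room temperature. Instrument response is determined with a fibril solution. Decays are fitted to a sum of exponentials, with fit quality judged by χ2, residual distribution and residual autocorrelation. Average lifetime is calculated from amplitudes and lifetimes. Lifetime uncertainty is within 10%.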

Series [16] concerns the target T4, Aβ1-42 fibrils. Description: Fluorescence lifetime. The settings on record: for α1 (normalized pre-exponential factor) / α2 (normalized pre-exponential factor) / τ2 / λem1 (emission wavelength of decay) / τ1: B: bound to Aβ1-42 fibrils in PBS buffer; for τavg (average fluorescence lifetime): B: bound to Aβ1-42 fibrils in PBS buffer pH 7.5, [probe] = 5 μM; for τavg (average fluorescence lifetime) / λem1 (emission wavelength of decay) / τ1: [fibrils] = 20 μM; for λem1 (emission wavelength of decay) / τ1: [probe] = 5 μM. The procedure, abridged: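 Time-correlated single photon counting on 5 μM probe with 20 μM Aβ1-42 fibrils (monomer basis) in PBS pH 7.5 at 25 °C, not degassed. Excitation 337 nm; decay recorded at the bound-probe emission maximum. Instrument response is measured with fibril solution. Multi-exponential fits are judged by χ2 and residuals. Uncertainty is within 10%.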

The target of series [17] is native TTR (Homo sapiens, UniProt P02766). As to the kind of experiment: Fluorescence emission of probe with native TTR. Conditions: 5 μM native TTR + 1 μM probe. It is filed as binding. The essentials: as §3
The mark [18] stands for this setting: read-out: Kd1, TTR fibrils (high-affinity binding site).

Where “and” joins values, the source holds several entries; their conditions need not be identical. Equal entries are not always repeated. Where two headings read alike, the source gives them in different places.

T4 sequence (P05067 672-713): as above
T2 sequence (P00698 19-147): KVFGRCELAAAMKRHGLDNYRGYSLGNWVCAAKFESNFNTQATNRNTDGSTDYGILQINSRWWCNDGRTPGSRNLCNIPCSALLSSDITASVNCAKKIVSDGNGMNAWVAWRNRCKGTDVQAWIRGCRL
T1 sequence (P01317 25-54 limits assumed): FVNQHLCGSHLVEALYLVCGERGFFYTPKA
T1 sequence (P01317 85-105 limits assumed): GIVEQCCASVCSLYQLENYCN

As for `Cc1ccc2c(c1)sc(-c1ccc(N(C)C)cc1)[n+]2C` [ThT, thioflavin T], the Kd in series [1] was 10.4 µM; in series [2] (read-out: Kd1 of ThT binding to lysozyme fibrils), 0.13 µM; in series [2] (read-out: Kd2 of ThT binding to lysozyme fibrils), 17.9 µM. Also, the “average fluorescence lifetime t1/2” value in series [3] was < 1 ns.
For `Oc1ccc(/C=C/c2cccc3ccccc23)cc1O` [Compound 1, (E)-4-(2-(naphthalen-1-yl)vinyl)benzene-1,2-diol], the Kd is 0.11 µM in series [4] (setting [18]) and > 10 µM in series [4] (read-out: Kd2, TTR fibrils).
`Oc1ccc(/C=C/c2ccccc2)cc1O` [Compound 2, (E)-4-Styrylbenzene-1,2-diol]: the Kd in series [5] came to 15.1 ± 0.9 µM. In series [6], this compound came in with a Kd of 8 ± 1.6 µM. The Kd in series [7] was found to be 7 ± 1.6 µM. In addition, in series [8], the Kd is 4.3 ± 0.2 µM. Also, in series [9], the “λem2: emission maxima of probe bound to TTR fibrils” value came to 395 nm. In [10], the “Int: fold increase in fluorescence intensity upon binding to insulin fibrils” value (“Int: fold increase … to insulin fibrils” for short) is on record as 7.5 fold and the “λem2: emission maxima of probe bound to insulin fibrils” value worked out at 382 nm. Moreover, in series [11], the “Int: fold increase in fluorescence intensity upon binding to lysozyme fibrils” value (from here on “Int: fold increase … to lysozyme fibrils”) came out at 3.8 fold and the “λem2: emission maxima of probe bound to lysozyme fibrils” value is 382 nm. In addition, in series [12], the “Int: fold increase in fluorescence intensity upon binding to Aβ1-42 fibrils” value (shortened to “Int: fold increase … to Aβ1-42 fibrils”) amounted to 2.6 fold and the “λem2: emission maxima of probe bound to Aβ1-42 fibrils” value is listed as 384 nm. The “fluorescence / binding with freshly prepared native Aβ1-42” value (from here on “fluorescence / binding”) in series [13] is listed as “Neither 2, 4, or 5 fluoresced appreciably”. Besides, in [14], the Stokes shift worked out at 61 nm, the “λmax (abs)” value is given as 325 nm, the “λmax (em)” value was 386 nm and the ε is recorded as 25 038 L·M^–1 cm^–1. Moreover, in series [15], the “α1 (normalized pre-exponential factor)” value worked out at 1, the “λem1 (emission wavelength of decay)” value is reported as 395 nm, the “τavg (average fluorescence lifetime)” value is reported as <0.05 ns and the τ1 is reported as < 0.05 ns. In series [16], the “α1 (normalized pre-exponential factor)” value is 0.86; the “α2 (normalized pre-exponential factor)” value was 0.14; the τ2 was 2.31 ns; the “τavg (average fluorescence lifetime)” value is 1.3 ns and 1.33 ns. Moreover, in [16], the “λem1 (emission wavelength of decay)” value was 410 nm and the τ1 turned out to be 0.28 ns.
As for `Oc1ccc(/C=C/c2ccc3cc4ccccc4cc3c2)cc1O` [Compound 4, (E)-4-(2-(anthracen-2-yl)vinyl)benzene-1,2-diol], in [5], the Kd is 7.4 ± 0.5 µM. In [6], this compound yielded a Kd of 3.7 ± 0.6 µM. In series [7], this compound showed a Kd of 2.8 ± 0.4 µM. In series [8], this compound registered a Kd of 1.6 ± 0.1 µM. The “λem2: emission maxima of probe bound to TTR fibrils” value in [9] was 451 nm and 475 nm. Besides, in series [10], the “Int: fold increase … to insulin fibrils” value turned out to be 91.4 fold; the “λem2: emission maxima of probe bound to insulin fibrils” value is 451 nm and 471 nm. For the same compound, in series [11], the “Int: fold increase … to lysozyme fibrils” value worked out at 37.5 fold and the “λem2: emission maxima of probe bound to lysozyme fibrils” value came to 451 nm. Further, in series [12], the “Int: fold increase … to Aβ1-42 fibrils” value was 10.3 fold. Moreover, the “emission peaks of probe bound to native TTR” value in series [17] (excitation 330 nm) was 449 nm and 476 nm. Besides, the “fluorescence intensity increase upon binding to native TTR” value in series [17] (versus probe in buffer) is on record as “about 6.1 fold”. Further, the “fluorescence / binding” value in [13] is recorded as “Neither 2, 4, or 5 fluoresced appreciably”. Moreover, in series [14], the Stokes shift is 148 nm, the “λmax (abs)” value turned out to be 335 nm, the “λmax (em)” value worked out at 483 nm and the ε is listed as 27 070 L·M^–1 cm^–1. For the same compound, in series [15], the “α1 (normalized pre-exponential factor)” value is 1, the “λem1 (emission wavelength of decay)” value came to 475 nm, the “τavg (average fluorescence lifetime)” value came to 4.23 ns and the τ1 is listed as 4.23 ns. Moreover, in series [16], the “α1 (normalized pre-exponential factor)” value is 0.38; the “α2 (normalized pre-exponential factor)” value turned out to be 0.62; the τ2 amounted to 6.06 ns; the “τavg (average fluorescence lifetime)” value was 5.7 ns and 5.73 ns. In [16], the “λem1 (emission wavelength of decay)” value amounted to 460 nm and the τ1 is listed as 0.64 ns.
In series [5], `Oc1ccc(/C=C/c2ccc3ccccc3c2)cc1O` [Compound 3, (E)-4-(2-(naphthalen-2-yl)vinyl)benzene-1,2-diol] showed a Kd of 12.3 ± 1 µM. Besides, in [6], the Kd amounted to 4.5 ± 0.4 µM. The Kd in series [7] amounted to 2.9 ± 0.2 µM. For the same compound, the Kd in [8] turned out to be 2.2 ± 0.4 µM. For the same compound, in [9], the “λem2: emission maxima of probe bound to TTR fibrils” value worked out at 395 nm. For the same compound, in [10], the “Int: fold increase … to insulin fibrils” value is on record as 13.7 fold and the “λem2: emission maxima of probe bound to insulin fibrils” value is recorded as 410 nm. In addition, in series [11], the “Int: fold increase … to lysozyme fibrils” value is given as 13.1 fold and the “λem2: emission maxima of probe bound to lysozyme fibrils” value was determined as 410 nm. Further, in [12], the “Int: fold increase … to Aβ1-42 fibrils” value came out at 6.9 fold and the “λem2: emission maxima of probe bound to Aβ1-42 fibrils” value amounted to 408 nm. Besides, the “fluorescence / binding” value in series [13] is given as “showed some binding”. In addition, in [14], the Stokes shift is 86 nm, the “λmax (abs)” value turned out to be 334 nm, the “λmax (em)” value is reported as 420 nm and the ε is given as 30 170 L·M^–1 cm^–1. Also, in series [15], the “α1 (normalized pre-exponential factor)” value stood at 1, the “λem1 (emission wavelength of decay)” value was found to be 415 nm, the “τavg (average fluorescence lifetime)” value came out at 0.52 ns and the τ1 came to 0.52 ns. Besides, in series [16], the “α1 (normalized pre-exponential factor)” value turned out to be 0.54; the “α2 (normalized pre-exponential factor)” value is listed as 0.46; the τ2 amounted to 1.65 ns; the “τavg (average fluorescence lifetime)” value was 1.5 ns and 1.45 ns. For the same compound, in [16], the “λem1 (emission wavelength of decay)” value worked out at 420 nm and the τ1 turned out to be 0.23 ns. For the same compound, in [4] (setting [18]), the Kd is 0.07 µM. Further, in series [4] (read-out: Kd2, TTR fibrils), the Kd is > 10 µM.
